The source of these data is publication PMC6943132 (Nucleic Acids Research, 2019).

Like-named read-outs stand apart in the source and are kept apart here.

One series addresses T1, BenM WT (Acinetobacter sp. ADP1, UniProt O68014 1-304).
T1 sequence: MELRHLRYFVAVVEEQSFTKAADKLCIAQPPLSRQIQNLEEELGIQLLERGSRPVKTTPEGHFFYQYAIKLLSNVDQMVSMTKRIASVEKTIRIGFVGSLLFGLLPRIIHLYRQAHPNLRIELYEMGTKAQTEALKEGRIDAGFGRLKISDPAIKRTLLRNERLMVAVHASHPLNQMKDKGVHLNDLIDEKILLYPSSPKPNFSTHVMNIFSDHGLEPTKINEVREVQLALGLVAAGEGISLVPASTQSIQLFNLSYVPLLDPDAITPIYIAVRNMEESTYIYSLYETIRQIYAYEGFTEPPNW
Kind of series: BLI. (Biolayer interferometry detects binding as a change in optical thickness at a sensor tip.)

For the next series, the system named is 209 bp_CYC1pro. Kind of series: Biolayer interferometry of BenM WT on negative control cyc1 promoter element. It counts as binding. The note with it: BLI, 1.6–100 nM WT BenM. A digest of the protocol: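 His-tagged protein purified on a HisTrap column with stepwise imidazole elution (Tris–HCl, NaCl, glycerol, DTT, pH 7.9), then optionally polished by Superdex 200 gel filtration (50 mM Tris–HCl, 150 mM NaCl, pH 8.0). Biotinylated 209 bp promoter duplex was annealed at 94°C for 2 min, then RT for 3 h. Kinetics were kept only when fit R² > 0.95; Req/Rmax fractional saturation versus protein concentration gave the Hill coefficient.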

Series [1] relates to 209bp_CYC1p_BenO_T1::yEGFP reporter. In kind it is cell-based, Saccharomyces cerevisiae. A digest of the protocol: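 S. cerevisiae CEN.PK carrying a chromosomal yeGFP reporter and plasmid-borne BenM variants, grown overnight in SC-Leu at 30°C. Cultures were subcultured 1:100 into medium ± CCM for 22–23 h, then flow cytometry (488 nm) gave MFI from 10 000 gated single cells. Controls were run in biological triplicate. Fold induction is inducer-medium MFI divided by control-medium MFI. Populations were compared by two-tailed Mann–Whitney test.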

Series [2] has the same test system. It counts as cell-based, Saccharomyces cerevisiae. Particulars: P < 0.05.

B1: 209bp_CYC1pro (dsDNA)
DNA 1: ATTAGGACCTTTGCAGCATAAATTACTATACTTCTATAGACACACAAACACAAATACACACACTAAATTAATA
DNA 2: TATTAATTTAGTGTGTGTATTTGTGTTTGTGTGTCTATAGAAGTATAGTAATTTATGCTGCAAAGGTCCTAAT
Regarding B1, the binding result in the series with BenM WT is listed as “no binding”.

B2: BenM WT: Acinetobacter sp. ADP1 CCM-binding LysR-type transcriptional activator BenM, wild type (protein, UniProt O68014 1-304, looked up)
HTH-type transcriptional …: T1 sequence
For B2, in the series with 209 bp_CYC1pro, the “binding to negative control cyc1 promoter element” value is “no binding was observed”. The fold-induction was 0.90 ± 0.05 in series [1] (0.035 mM CCM) and 1.02 ± 0.14 in series [1] (0.070 mM CCM). Further, in series [1] (1.4 mM CCM vs control medium), the fold induction (commonly the ratio of treated to control signal) is reported as 2.8 fold. Moreover, the “lowest CCM concentration with significant induction (lower detection limit)” value in series [1] (P < 0.05 vs control medium) worked out at 0.56 mM. Besides, in series [1] (within the operational range of WT BenM), the “fold induction by CCM” value is listed as 5 fold. In addition, the “lowest adipic acid concentration with significant induction” value in series [2] is 14 mM.
